Test results reported in ChEMBL document CHEMBL4330162, “Structure of Hierridin C, Synthesis of Hierridins B and C, and Evidence for Prevalent Alkylresorcinol Biosynthesis in Picocyanobacteria” (J Nat Prod, 2019).
Active and inactive are the calls of the source. The calls are words filed in the database; no cut-off is given here.

Key:
[1] = system: Plasmodium falciparum; test: Antimalarial activity against Plasmodium falciparum 3D7 infected in human erythrocytes after 48 hrs by SYBR Green-1 dye based assay; format: functional, organism-based; details: 3D7, 48 h
How it was run: (§1)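 Asexual parasites kept on human erythrocytes in RPMI 1640 with 25 mM HEPES, […] hypoxanthine and 10% AlbuMAX II, pH 7.2. Cultures held at 37 °C under 5% O2 and 3−5% CO2 in N2, and sorbitol-synchronized. SYBR Green I fluorescence read at ex 485/em 535 nm. Percent survival vs untreated; IC50 by nonlinear regression.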

[2] = system: Plasmodium falciparum; test: Antimalarial activity against Plasmodium falciparum Dd2 infected in human erythrocytes after 48 hrs by SYBR Green-1 dye based assay; format: functional, organism-based; details: Dd2, 48 h; how it was run: as §1
[3] = system: HepG2; test: Cytotoxicity against human HepG2 cells up to 72 uM after 24 to 48 hrs by MTT assay; format: functional, cell-based
How it was run: (§2)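 Cells seeded at 10^4 cells cm−2 and left 24 h to adhere. Exposed 24 or 48 h to fresh medium containing compound from DMSO (1 μL per 100 μL) at final 3 and 30 μg mL−1. MTT added at 0.5 mg mL−1, formazan dissolved in DMSO, absorbance read at 550 nm. Triplicate.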

[4] = system: T47D; test: Cytotoxicity against human T47D cells up to 72 uM after 24 to 48 hrs by MTT assay; format: functional, cell-based; how it was run: as §2
[5] = system: SH-SY5Y; test: Cytotoxicity against human SH-SY5Y cells up to 72 uM after 24 to 48 hrs by MTT assay; format: functional, cell-based; how it was run: as §2
[6] = system: HT-29; test: Cytotoxicity against human HT-29 cells up to 72 uM after 24 to 48 hrs by MTT assay; format: functional, cell-based; how it was run: as §2
[7] = system: Caco-2; test: Cytotoxicity against human Caco2 cells up to 72 uM after 24 to 48 hrs by MTT assay; format: functional, cell-based; how it was run: as §2
[8] = system: MG-63; test: Cytotoxicity against human MG63 cells up to 72 uM after 24 to 48 hrs by MTT assay; format: functional, cell-based; how it was run: as §2
[9] = system: RKO; test: Cytotoxicity against human RKO cells up to 72 uM after 24 to 48 hrs by MTT assay; format: functional, cell-based; how it was run: as §2

SMILES	IC50 [1] [nM]	IC50 [2] [nM]	Activity [3]	Activity [4]	Activity [5]	Activity [6]	Activity [7]	Activity [8]	Activity [9]
CCCCCCCCCCCCCCCc1cc(OC)cc(OC)c1O	2100	2300							
CCCCCCCCCCCCCCCc1c(O)c(OC)cc(OC)c1Cl	1500	2300	inactive	inactive	inactive	inactive	inactive	inactive	inactive
